Results published in ChEMBL document CHEMBL3997852, “Discovery of Fluorine-Containing Benzoxazinyl-oxazolidinones for the Treatment of Multidrug Resistant Tuberculosis” (ACS Med Chem Lett, 2017).
Converted amounts (≈) assume the structure as drawn.

Experiments:
Vero = assay: Cytotoxicity against African green monkey Vero cells assessed as growth inhibition after 48 hrs by MTT assay; assay type: ADME, cell-based; conditions: Chlorocebus sabaeus
[1] = Selectivity index, ratio of IC50 for African green monkey Vero cells to MIC for Mycobacterium tuberculosis H37Rv
[2] = test system: Mycobacterium tuberculosis; assay: Antitubercular activity against Mycobacterium tuberculosis H37Rv after 7 days by microplate alamar blue assay; assay type: functional; conditions: 168 h
Procedure, shortened: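 Microplate alamar blue assay on M. tuberculosis H37Rv. The MIC is the lowest concentration that reduces fluorescence by ≥90% relative to the mean of replicate bacterium-only controls.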

[3] = Metabolic stability in human liver microsomes assessed as compound remaining at 0.1 uM in presence of NADPH after 30 mins by LC/MS method; assay type: ADME, microsome; conditions: read-out: Stability
[4] = Metabolic stability in CD1 mouse liver microsomes assessed as compound remaining at 0.1 uM in presence of NADPH after 30 mins by LC/MS method; assay type: ADME, microsome; conditions: read-out: Stability
[5] = Tmax in Balb/c mouse at 100 mg/kg, po measured over 24 hrs by LC/TSQ quantum access mass spectrometric method; assay type: ADME, organism-based; conditions: in vivo
[6] = Plasma elimination half life in Balb/c mouse at 100 mg/kg, po measured over 24 hrs by LC/TSQ quantum access mass spectrometric method; assay type: ADME, organism-based; conditions: read-out: beta t1/2 (converted)
[7] = Cmax in Balb/c mouse at 100 mg/kg, po measured over 24 hrs by LC/TSQ quantum access mass spectrometric method; assay type: ADME, organism-based; parameters: dose 100 mg/kg, route oral; conditions: in vivo
[8] = AUC (0 to infinity) in Balb/c mouse at 10 mg/kg, iv measured over 24 hrs by LC/TSQ quantum access mass spectrometric method; assay type: ADME, organism-based; parameters: dose 10 mg/kg, time infinity, route intravenous; conditions: in vivo
Liver [9] = assay: Metabolic stability in human liver microsomes at 0.1 uM in absence of NADPH after 30 mins by LC/MS method; assay type: ADME, microsome; conditions: 0.5 h
[10] = Clearance in Balb/c mouse at 10 mg/kg, iv measured over 24 hrs by LC/TSQ quantum access mass spectrometric method; assay type: ADME, organism-based; conditions: in vivo
[11] = MRT in Balb/c mouse at 10 mg/kg, iv measured over 24 hrs by LC/TSQ quantum access mass spectrometric method; assay type: ADME, organism-based; conditions: in vivo
[12] = Tmax in Balb/c mouse at 10 mg/kg, iv measured over 24 hrs by LC/TSQ quantum access mass spectrometric method; assay type: ADME, organism-based; conditions: in vivo
[13] = Cmax in Balb/c mouse at 10 mg/kg, iv measured over 24 hrs by LC/TSQ quantum access mass spectrometric method; assay type: ADME, organism-based; parameters: dose 10 mg/kg, route intravenous; conditions: in vivo
[14] = MRT in Balb/c mouse at 100 mg/kg, po measured over 24 hrs by LC/TSQ quantum access mass spectrometric method; assay type: ADME, organism-based; conditions: in vivo
[15] = Plasma elimination half life in Balb/c mouse at 10 mg/kg, iv measured over 24 hrs by LC/TSQ quantum access mass spectrometric method; assay type: ADME, organism-based; conditions: read-out: beta t1/2 (converted)
HepG2 = assay: Cytotoxicity against human HepG2 cells after 48 hrs by MTT assay; conditions: HepG2, 48 h
[16] = AUC (0 to infinity) in Balb/c mouse at 100 mg/kg, po measured over 24 hrs by LC/TSQ quantum access mass spectrometric method; assay type: ADME, organism-based; parameters: dose 100 mg/kg, route oral, time infinity; conditions: in vivo
H9c2 = assay: Inhibition of mitochondrial protein synthesis in rat H9c2 cells after 5 days by In-Cell ELISA; conditions: H9c2, 120 h
[17] = Oral bioavailability in Balb/c mouse at 100 mg/kg measured over 24 hrs by LC/TSQ quantum access mass spectrometric method; assay type: ADME, organism-based; conditions: in vivo
Liver [18] = assay: Metabolic stability in CD1 mouse liver microsomes at 0.1 uM in absence of NADPH after 30 mins by LC/MS method; assay type: ADME, microsome; conditions: 0.5 h

SMILES | IC50 (Vero) [µg/mL] | selectivity ratio [1] | MIC90 [2] [µg/mL] | further results
O=C(NC[C@@H]1OC(=O)N2c3cc(F)c(C4=CCN(CCO)CC4)cc3OC[C@@H]12)C1CCC1 | > 64 | 58 | 1.1 (≈ 2.48 µM) | 
O=C1O[C@@H](CNc2ccon2)[C@@H]2COc3cc(C4=CCN(CCO)CC4)c(F)cc3N12 | > 64 | 65 | 0.98 (≈ 2.28 µM) | 
CC(=O)NC[C@@H]1OC(=O)N2c3ccc(C4=CCN(CCO)CC4)cc3OC[C@@H]12 | 26.8 (≈ 69.1 µM) | 10 | 2.65 (≈ 6.83 µM) | 
COC(=O)NC[C@@H]1OC(=O)N2c3cc(F)c(C4=CCN(C(=O)CO)CC4)cc3OC[C@@H]12 | > 64 | 64 | 0.999 (≈ 2.29 µM) | 
O=C(CO)N1CC=C(c2cc3c(cc2F)N2C(=O)O[C@@H](Cn4ccnn4)[C@@H]2CO3)CC1 |  |  | 10.9 (≈ 25.4 µM) | 
CC(=O)NC[C@@H]1OC(=O)N2c3cc(F)c(C4CCN(CCO)CC4)cc3OC[C@@H]12 |  |  | 14.6 (≈ 35.8 µM) | 
O=C(CO)N1CC=C(c2cc3c(cc2F)N2C(=O)O[C@@H](COc4ccon4)[C@@H]2CO3)CC1 |  |  | > 32 | 
O=C(NC[C@@H]1OC(=O)N2c3cc(F)c(C4=CCN(CCO)CC4)cc3OC[C@@H]12)C1CC1 | > 64 | 135 | 0.473 (≈ 1.1 µM) | 
CC(=O)NC[C@@H]1OC(=O)N2c3cc(F)c(C4=CCN(CCO)CC4)cc3OC[C@@H]12 | > 64 | 111 | 0.578 (≈ 1.43 µM) | 
CC(=O)NC[C@@H]1OC(=O)N2c3cc(F)c(C4=CCN(C(=O)CO)CC4)cc3OC[C@@H]12 | > 64 |  | 0.391 (≈ 0.932 µM) | remaining at 0.5 h, 0.1 µM [3]: 103%; remaining at 0.5 h, 0.1 µM [4]: 102%; Tmax [5]: 2 h; half-life [6]: 253 min; Cmax [7]: 30000 ng/mL; AUC(0-inf) [8]: 12000 ng·h/mL; Stability (Liver [9]): Stable; clearance [10]: 13.9 mL/min/kg; MRT [11]: 2.54 h; Tmax [12]: 1.8 min; Cmax [13]: 11400 ng/mL; MRT [14]: 4.12 h; half-life [15]: 494 min; IC50 (HepG2): > 64 µg/mL; AUC(0-inf) [16]: 122 µg·h/mL; IC50 (H9c2): 9.19 µM; bioavailability [17]: 102%; Stability (Liver [18]): Stable
O=C(NC[C@@H]1OC(=O)N2c3cc(F)c(C4=CCN(C(=O)CO)CC4)cc3OC[C@@H]12)C1CC1 | > 64 | 34 | 1.87 (≈ 4.19 µM) | 
CCC(=O)N1CC=C(c2cc3c(cc2F)N2C(=O)O[C@@H](CNC(C)=O)[C@@H]2CO3)CC1 |  |  | 6.36 (≈ 15.2 µM) | 
O=C(CO)N1CC=C(c2cc3c(cc2F)N2C(=O)O[C@@H](CNc4ccon4)[C@@H]2CO3)CC1 | > 64 | 61 | 1.04 (≈ 2.35 µM) | 
COC(=O)NC[C@@H]1OC(=O)N2c3cc(F)c(C4=CCN(CCO)CC4)cc3OC[C@@H]12 | 57.4 (≈ 136 µM) | 26 | 2.22 (≈ 5.27 µM) | 
CC(=O)NC[C@@H]1OC(=O)N2c3cc(F)c(C4=CCN(C(=O)[C@@H](O)CO)CC4)cc3OC[C@@H]12 | > 64 | 133 | 0.483 (≈ 1.07 µM) | 
